Measured values as given in ChEMBL document CHEMBL3259663, “3-Amido-3-aryl-piperidines: A Novel Class of Potent, Selective, and Orally Active GlyT1 Inhibitors” (ACS Med Chem Lett, 2014).

What was measured:
[1] = target: T1, Sodium- and chloride-dependent glycine transporter 1 (Homo sapiens, UniProt P48067); assay: Inhibition of human GlyT1 expressed in cells assessed as [3H]glycine uptake; format: cell-based
T1 sequence (P48067 whole entry): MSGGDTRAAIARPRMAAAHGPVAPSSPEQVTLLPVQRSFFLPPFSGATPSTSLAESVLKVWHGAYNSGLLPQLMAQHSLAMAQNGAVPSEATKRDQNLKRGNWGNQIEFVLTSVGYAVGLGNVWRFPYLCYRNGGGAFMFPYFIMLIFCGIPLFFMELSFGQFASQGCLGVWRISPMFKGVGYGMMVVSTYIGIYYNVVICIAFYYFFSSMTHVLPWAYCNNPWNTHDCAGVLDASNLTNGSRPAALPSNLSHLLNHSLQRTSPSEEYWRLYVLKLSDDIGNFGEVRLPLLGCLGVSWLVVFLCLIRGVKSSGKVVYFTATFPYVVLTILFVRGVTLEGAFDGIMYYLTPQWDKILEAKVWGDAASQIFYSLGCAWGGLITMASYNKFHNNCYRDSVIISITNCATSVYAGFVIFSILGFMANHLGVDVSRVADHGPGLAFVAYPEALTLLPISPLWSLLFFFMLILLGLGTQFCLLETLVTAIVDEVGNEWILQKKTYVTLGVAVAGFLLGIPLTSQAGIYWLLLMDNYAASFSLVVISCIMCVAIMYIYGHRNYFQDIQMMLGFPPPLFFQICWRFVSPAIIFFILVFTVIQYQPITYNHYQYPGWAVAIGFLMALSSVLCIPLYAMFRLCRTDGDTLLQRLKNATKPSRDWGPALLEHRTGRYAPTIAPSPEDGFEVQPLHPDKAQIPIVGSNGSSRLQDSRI
Outline: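 [³H]-glycine uptake inhibition in cells transfected with human GlyT1. EC₅₀ values are the average of at least two independent experiments.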

[2] = target: T1, Sodium- and chloride-dependent glycine transporter 1; assay: Inhibition of GlyT1 (unknown origin)

| EC50 [1] | IC50 [2] | Structure (SMILES) |
| --- | --- | --- |
| 54 nM |  | COc1cc(C(F)(F)F)cc(SC)c1C(=O)NC1(c2cccnc2)CCCN(C)C1 (racemic) |
| 180 nM |  | COc1cc(C(F)(F)F)cc(SC)c1C(=O)N[C@]1(c2ccccc2)CCCN(C)C1 |
| 380 nM |  | COc1cc(C(F)(F)F)cc(C(F)(F)F)c1C(=O)NC1(c2ccccc2)CCCN(CC2CC2)C1 (racemic) |
| 28 nM |  | COc1cc(C(F)(F)F)cc(SC)c1C(=O)NC1(c2ccc(Cl)cc2)CCCN(C)C1 (racemic) |
| 110 nM |  | COc1cccc(C2(NC(=O)c3c(OC)cc(C(F)(F)F)cc3SC)CCCN(C)C2)c1 (racemic) |
| > 10000 nM |  | COc1cc(C(F)(F)F)cc(C(F)(F)F)c1C(=O)NC1(c2ccccc2)CCCN(S(C)(=O)=O)C1 (racemic) |
| 230 nM |  | COc1cc(C(F)(F)F)cc(SC)c1C(=O)NC1(c2ccc(C)cc2)CCCN(C)C1 (racemic) |
| > 10000 nM |  | COc1cc(C(F)(F)F)cc(SC)c1C(=O)NC1(c2ncccn2)CCCN(C)C1 (racemic) |
| 67 nM |  | CSc1cc(C(F)(F)F)ccc1C(=O)NC1(c2ccccc2)CCCN(C)C1 (racemic) |
| 1700 nM |  | COc1cc(C(F)(F)F)cc(SC)c1C(=O)NC1(c2ccncn2)CCCN(C)C1 (racemic) |
| 24 nM |  | COc1cc(C(F)(F)F)cc(SC)c1C(=O)NC1(c2ccccc2)CCCN(C)C1 (racemic) |
| 670 nM |  | CN1CCCC(NC(=O)c2ccc(Cl)cc2Cl)(c2ccccc2)C1 (racemic) |
| 540 nM |  | CN1CCCC(NC(=O)c2ccc(C(F)(F)F)cc2C(F)(F)F)(c2ccccc2)C1 (racemic) |
| > 10000 nM |  | COc1cc(C(F)(F)F)cc(C(F)(F)F)c1C(=O)NC1(c2ccccc2)CCCN(C(C)=O)C1 (racemic) |
| 320 nM |  | Cc1cc(C(F)(F)F)ccc1C(=O)NC1(c2ccccc2)CCCN(C)C1 (racemic) |
| 180 nM |  | COc1cc(C(F)(F)F)cc(SC)c1C(=O)NC1(c2ccc(F)cn2)CCCN(C)C1 (racemic) |

The remaining lines, values behind:

| Structure (SMILES) | EC50 [1] | IC50 [2] |
| --- | --- | --- |
| COc1cc(C(F)(F)F)cc(C(F)(F)F)c1C(=O)NC1(c2ccccc2)CCCN(Cc2ccccc2)C1 (racemic) | 6700 nM |  |
| CN1CCCC(NC(=O)c2ccc(C(F)(F)F)cc2C#N)(c2ccccc2)C1 (racemic) | > 10000 nM |  |
| COc1cc(C(F)(F)F)cc(C(F)(F)F)c1C(=O)NC1(c2ccccc2)CCCN(C2CCCC2)C1 (racemic) | 270 nM |  |
| COc1ccc(C2(NC(=O)c3c(OC)cc(C(F)(F)F)cc3SC)CCCN(C)C2)cc1 (racemic) | 170 nM |  |
| CN1CCCC(NC(=O)c2ccc(C(F)(F)F)cc2Br)(c2ccccc2)C1 (racemic) | 300 nM |  |
| CCN1CCCC(NC(=O)c2c(OC)cc(C(F)(F)F)cc2C(F)(F)F)(c2ccccc2)C1 (racemic) | 230 nM |  |
| COc1cc(C(F)(F)F)cc(C(F)(F)F)c1C(=O)NC1(c2ccccc2)CCCNC1 (racemic) | 660 nM |  |
| COc1cc(C(F)(F)F)cc(C(F)(F)F)c1C(=O)NC1(c2ccccc2)CCCN(C(C)C)C1 (racemic) | 230 nM |  |
| COc1cc(C(F)(F)F)cc(SC)c1C(=O)NC1(c2cnccn2)CCCN(C)C1 (racemic) | 1670 nM |  |
| COc1cccc(C(F)(F)F)c1C(=O)NC1(c2ccccc2)CCCN(C)C1 (racemic) | 1500 nM |  |
| CN1CCCC(NC(=O)c2ccc(C(F)(F)F)cc2)(c2ccccc2)C1 (racemic) | > 10000 nM |  |
| COc1cc(C(F)(F)F)cc(SC)c1C(=O)NC1(c2cccc(Cl)c2)CCCN(C)C1 (racemic) | 25 nM |  |
| COc1cc(C(F)(F)F)cc(C(F)(F)F)c1C(=O)NC1(c2ccccc2)CCCN(C)C1 (stereo not given) |  | 140 nM |
| COc1cc(C(F)(F)F)cc(SC)c1C(=O)NC1(c2ccncc2)CCCN(C)C1 (racemic) | 60 nM |  |
| COc1cc(C(F)(F)F)ccc1C(=O)NC1(c2ccccc2)CCCN(C)C1 (racemic) | 4800 nM |  |
| COc1cc(C(F)(F)F)cc(C(F)(F)F)c1C(=O)NC1(c2ccccc2)CCCN(C(=O)c2ccccc2)C1 (racemic) | > 10000 nM |  |
| COc1cc(C(F)(F)F)cc(SC)c1C(=O)NC1(c2cccc(F)c2)CCCN(C)C1 (racemic) | 48 nM |  |
| CN1CCCC(NC(=O)c2ccc(C(F)(F)F)cc2F)(c2ccccc2)C1 (racemic) | 9900 nM |  |
| COc1cc(C(F)(F)F)cc(SC)c1C(=O)NC1(c2ccc(F)cc2)CCCN(C)C1 (racemic) | 26 nM |  |
